Results of several laboratories.
Protocols differ between the studies behind these lines.
Target: G protein-coupled receptor kinase 5 (GRK5, Homo sapiens, UniProt P34947)

Compound	observed	mode	method	concentration	quantity	value
N#CCCc1ccc2c(c1)-c1[nH]c3ccc([N+](=O)[O-])cc3c1CC(=O)N2	cell-free assay			0.5 µM	remaining signal	103%
COc1cc(Cl)c(C(=O)N[C@@H](CN[C@H]2CC[C@@H](N)CC2)Cc2ccc(C#N)cc2)cc1-c1ccc(CN[C@H](C)c2ccc(C)cc2)o1	enzyme activity	inhibitor		1 µM	remaining activity	99%
CCCS(=O)(=O)Nc1ccc(F)c(C(=O)c2c[nH]c3ncc(-c4ccc(Cl)cc4)cc23)c1F	enzyme activity	inhibitor		1 µM	inhibition	< 10%
O=C1NC(=O)c2cc(Nc3ccc(F)cc3)c(Nc3ccc(F)cc3)cc21	cell-free assay			0.5 µM	remaining signal	101%
CC(C)(O)[C@H]1CC[C@H](Nc2ccc3ncc(-c4cccc(C(F)(F)F)c4)n3n2)CC1	enzyme activity	inhibitor		1 µM	remaining activity	95.1%
COc1cc2ncnc(Nc3ccc(Oc4ccccc4)c(C)c3C)c2cc1OC	enzyme activity	inhibitor		1 µM	inhibition	0%
Cc1ccc(Nc2nccc(N(C)c3ccc4c(C)n(C)nc4c3)n2)cc1S(N)(=O)=O	enzyme activity	inhibitor		10 µM	inhibition	-10%
Cc1sc(C(=O)NC2COC2)cc1-n1cc(NC(=O)Nc2c(F)cccc2Cl)cn1	enzyme activity	inhibitor		10 µM	remaining activity	113%
Cc1ccc(NC(=O)c2ccc(C)c(C(F)(F)F)c2)cc1C#Cc1nn(C2CCC(O)CC2)c2ncnc(N)c12 (centres unmarked)	cell-free assay			10 µM	remaining signal	99%
O=C(Nc1cnn(-c2csc(C(=O)NC3COC3)c2)c1)Nc1ccccc1Cl	enzyme activity	inhibitor		5 µM	remaining activity	98%
CCN(CC)c1ccc(C2=NNC(=O)CC2C)cc1[N+](=O)[O-] (centres unmarked)	enzyme activity	inhibitor		10 µM	remaining activity	103%
COc1cc2ncnc(Nc3ccc(Oc4ccccc4)cc3C)c2cc1OC	enzyme activity	inhibitor		1 µM	inhibition	-2%
CN1CC(Oc2cnc(C#N)cc2-c2ccn3nc(NC(=O)C4CC4)cc3c2)C1	enzyme activity	inhibitor		1 µM	inhibition	3%
CC(C)(C)c1nc2c(s1)c1nc(N)ncc1c1ccc(NS(=O)(=O)c3c(F)cccc3F)c(F)c12	enzyme activity	inhibitor	radiometric	1 µM	remaining activity	84%
Cc1ccc(C(=O)NCc2ccsc2)cc1C#Cc1cn(C(C)C)c2ncnc(N)c12	enzyme activity	inhibitor		1 µM	activity vs control	111%
CCCOc1ccc(OC)c(F)c1C(=O)c1ccc(C(=O)N[C@@H]2CNC[C@H]2NC(=O)c2ccc3[nH]ncc3c2)cc1	enzyme activity	inhibitor		10 µM	remaining activity	114%
CC(C)(C)c1nc(-c2cccc(NS(=O)(=O)c3c(F)cccc3F)c2F)c(-c2ccnc(N)n2)s1	enzyme activity	inhibitor	radiometric	1 µM	remaining activity	85%
CNC(=O)c1cc(Oc2ccc(NC(=O)Nc3ccc(Cl)c(C(F)(F)F)c3)cc2)ccn1	enzyme activity	inhibitor		0.3 µM	inhibition	7%
Cc1cnc(NC2CCOCC2)nc1-n1cnc(C(=O)NC(CN)c2cc(F)cc(Cl)c2)c1 (centres unmarked)	enzyme activity	inhibitor	radiometric	1 µM	remaining activity	96%
Cc1cc(NC(=O)c2cccc3cc(-c4cccc5[nH]nc(N)c45)ccc23)ccc1F	enzyme activity	inhibitor		0.1 µM	activity vs control	112%
